This is an account of results in ChEMBL document CHEMBL1147796, “New potent P-glycoprotein inhibitors carrying a polycyclic scaffold” (J Med Chem, 2006).

The target of series [1] is T1, ATP-dependent translocase ABCB1 (Homo sapiens, UniProt P08183). Put plainly: Antiproliferative activity against human MDR1 transfected mouse L5178Y cell line. It counts as functional, cell-based. The following applies: read-out: ID50 (the source's name) (converted).
The target in series [2] is T1, ATP-dependent translocase ABCB1. The experiment in a line: Reversal of multi-drug resistance in L5178Y cells transfected with human MDR1 as relative fluorescent rhodamine123 activity at 0.1 ug/mL. It counts as cell-based. A digest of the protocol: (§1)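 L5178Y mouse T-cell lymphoma subline carrying the human MDR1 gene, with the parental drug-sensitive line also listed. A larger number of cells was exposed to compound for 30 min. Rhodamine 123 accumulation was read by fluorescence, and P-gp-mediated efflux reversal was expressed as a fluorescence activity ratio.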

For series [3] the target is unchanged. The experiment in a line: Reversal of multi-drug resistance in L5178Y cells transfected with human MDR1 as relative fluorescent rhodamine123 activity at 1 ug/mL. It counts as cell-based. A digest of the protocol: as §1

T1 sequence (P08183 whole entry): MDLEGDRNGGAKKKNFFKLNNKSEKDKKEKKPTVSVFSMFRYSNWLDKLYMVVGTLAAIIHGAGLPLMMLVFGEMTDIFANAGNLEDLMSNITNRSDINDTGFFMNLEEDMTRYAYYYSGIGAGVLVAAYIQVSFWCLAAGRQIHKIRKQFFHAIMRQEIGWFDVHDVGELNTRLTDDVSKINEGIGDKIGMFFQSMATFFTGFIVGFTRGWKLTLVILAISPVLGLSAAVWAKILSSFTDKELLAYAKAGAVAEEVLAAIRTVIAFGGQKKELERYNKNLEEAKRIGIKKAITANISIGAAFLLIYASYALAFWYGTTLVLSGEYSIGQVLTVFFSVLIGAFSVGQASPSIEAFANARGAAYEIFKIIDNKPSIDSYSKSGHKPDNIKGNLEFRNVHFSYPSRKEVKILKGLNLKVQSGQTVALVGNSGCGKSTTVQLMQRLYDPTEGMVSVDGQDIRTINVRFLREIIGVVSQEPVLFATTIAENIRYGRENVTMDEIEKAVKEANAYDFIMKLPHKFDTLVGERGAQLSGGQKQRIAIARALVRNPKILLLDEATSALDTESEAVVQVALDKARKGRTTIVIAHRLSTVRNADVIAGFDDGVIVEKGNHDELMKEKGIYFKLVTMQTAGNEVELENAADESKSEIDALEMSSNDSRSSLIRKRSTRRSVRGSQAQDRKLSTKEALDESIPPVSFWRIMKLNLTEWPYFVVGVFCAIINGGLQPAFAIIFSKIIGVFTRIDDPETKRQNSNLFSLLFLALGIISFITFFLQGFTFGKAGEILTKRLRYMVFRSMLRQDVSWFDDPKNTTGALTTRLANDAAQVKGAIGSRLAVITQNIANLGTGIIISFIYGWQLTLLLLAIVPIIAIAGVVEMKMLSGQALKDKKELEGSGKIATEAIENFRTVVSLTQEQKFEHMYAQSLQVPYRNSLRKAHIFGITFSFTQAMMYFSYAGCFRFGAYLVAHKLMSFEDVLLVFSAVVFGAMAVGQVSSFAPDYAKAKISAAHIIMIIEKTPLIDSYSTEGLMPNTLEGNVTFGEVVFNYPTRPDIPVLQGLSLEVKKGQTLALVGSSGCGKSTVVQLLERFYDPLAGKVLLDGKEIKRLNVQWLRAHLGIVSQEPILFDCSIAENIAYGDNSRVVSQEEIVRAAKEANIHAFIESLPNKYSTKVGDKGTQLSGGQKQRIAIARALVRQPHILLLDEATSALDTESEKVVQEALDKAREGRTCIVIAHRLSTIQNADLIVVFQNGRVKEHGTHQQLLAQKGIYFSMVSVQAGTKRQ

Take `COc1ccc(CCN(C)CCN2C(=O)C3C4c5ccccc5C(c5ccccc54)C3C2=O)cc1OC` (centres undefined): in series [1], the GI50 was 4.23 µM. Further, the Ratio in series [2] is on record as 2.76; in series [3], 47.85.

`COc1ccc(CCN(C)CCCN2C(=O)C3C4c5ccccc5C(c5ccccc54)C3C2=O)cc1OC` (centres undefined): the GI50 in series [1] was 5.72 µM. The Ratio in series [2] is 7.91; in series [3] it was 28.62.

For `COc1ccc(CCN(C)CC#CCN2C(=O)C3C4c5ccccc5C(c5ccccc54)C3C2=O)cc1OC` (centres undefined), the GI50 in series [1] is 2.55 µM. In addition, the Ratio in series [2] stood at 2.65; in series [3], 89.35.
